Results taken from ChEMBL document CHEMBL1127572, “Hypoxia-selective antitumor agents. 9. Structure-activity relationships for hypoxia-selective cytotoxicity among analogues of 5-[N,N-bis(2-chloroethyl)amino]-2,4-dinitrobenzamide” (J Med Chem, 1994).
≈ marks a conversion by molar mass, not a printed value.

How the values were obtained:
UV4 [1] = assay: The ratio of the cytotoxicities against UV4 cell line in the air and N2 was measured using clonogenic assay; format: functional, Cricetulus griseus
Outline: (§1)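 UV4 cells (10^6/mL, stirred 10 mL suspensions) were gassed with 5% CO2 in air or in N2 after 60 min pre-equilibration, with clonogenic survival sampled over time. Concentrations giving similar kill rates under each gas were chosen. Ratio = CT10(air)/CT10(N2). Mean ± SEM of separate experiments.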

UV4 [2] = assay: Tested for the product of drug concentration and exposure time required to reduce UV4 cell survival to 10% under hypoxic condition by clonogenic assay
[3] = Solubility (alpha-MEM culture medium, containing 5% fetal calf serum); format: physicochemical; settings: alpha-MEM culture medium with 5% fetal calf serum; read-out: S
Outline: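 Solubility (mM) in α-MEM with 5% fetal calf serum, measured at ambient temperature by UV spectroscopy.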

[4] = Ratio of the cytotoxicities against drug induced aerobic Walker cells and chinese hamster ovary fibroblast line AA8; format: functional
Outline: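 IC50 in AA8 divided by IC50 in Walker 256 (WS) cells. Walker cells were seeded at 225 cells/0.15 mL with continuous aerobic drug exposure over 4 days, read by MTT. Ratios are interexperiment means.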

CHO-AA8 = assay: Aerobic cytotoxicity was assessed in a growth inhibition assay using log phase cultures of the chinese hamster ovary fibroblast line AA8; format: functional, cell-based
Outline: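 AA8 Chinese hamster ovary cells seeded at 200 cells/well, grown 24 h, then exposed 18 h to five 2-fold serial dilutions in duplicate. Drug washed out, cells grown a further 78 h, density read by methylene blue staining. IC50 = concentration giving 50% growth inhibition versus controls. Values are means ± SEM.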

[5] = Tested for hypersensitivity factor which is the ratio of cytotoxicities against aerobic UV4 cells and chinese hamster ovary fibroblast line AA8
[6] = The ratio of the cytotoxicities against UV4 cell line in the air and N2 was measured using clonogenic assay.; format: functional; outline: as §1

Row | Compound | CT10 ratio (UV4 [1]) | CT10 (UV4 [2]) | solubility [3] | IC50 ratio [4] | IC50 (CHO-AA8; Cricetulus griseus, CHO-AA8) | IC50 ratio [5] | CT10 ratio [6] | IC50 (CHO-AA8; cho-aa8)
1 | NC(=S)c1cc(N(CCCl)CCCl)c([N+](=O)[O-])cc1[N+](=O)[O-] | >3 | 19 µM·h | 38 µM (≈ 14 µg/mL) | >1 | > 25 µM | >2 | – | –
2 | NC(=O)c1cc(N(CCBr)CCBr)c([N+](=O)[O-])cc1[N+](=O)[O-] | 20 | 8 µM·h | 42 µM (≈ 18.5 µg/mL) | 3.1 | 57 µM | 7.5 | – | –
3 | C[N+](C)([O-])CCNC(=O)c1cc(N(CCCl)CCCl)c([N+](=O)[O-])cc1[N+](=O)[O-] | 8 | 4500 µM·h | > 42000 µM | 2.3 | 7290 µM | 1.7 | – | –
4 | CN(C)CCNC(=O)c1cc(N(CCCl)CCCl)c([N+](=O)[O-])cc1[N+](=O)[O-] | 60 | 21 µM·h | 35000 µM (≈ 14800 µg/mL) | 5.6 | 220 µM | 3.9 | – | –
5 | CS(=O)(=O)NS(=O)(=O)c1cc(N(CCCl)CCCl)c([N+](=O)[O-])cc1[N+](=O)[O-] | 5.2 | 980 µM·h | 32000 µM (≈ 14900 µg/mL) | 1.5 | 466 µM | 1 | – | –
6 | O=C(c1cc(N2CC2)c([N+](=O)[O-])cc1[N+](=O)[O-])N1CCOCC1 | 1.7 | 30 µM·h | – | 800 | 694 µM | 330 | – | –
7 | NC(=O)c1cc(N(CCI)CCI)c([N+](=O)[O-])cc1[N+](=O)[O-] | 42 | 4.4 µM·h | 35 µM (≈ 18.7 µg/mL) | 5.2 | 34 µM | 2.6 | – | –
8 | CN(C)C(=O)c1cc(N(CCCl)CCCl)c([N+](=O)[O-])cc1[N+](=O)[O-] | >20 | 250 µM·h | 130 µM (≈ 49.3 µg/mL) | <0.3 | 310 µM | 1.4 | – | –
9 | CCN(CCCl)c1cc(C(=O)NCCN(C)C)c([N+](=O)[O-])cc1[N+](=O)[O-] | 3.5 | 390 µM·h | > 38000 µM | 5 | 570 µM | 1.9 | – | –
10 | NC(=O)c1cc(NCCCl)c([N+](=O)[O-])cc1[N+](=O)[O-] | – | – | – | 380 | 748 µM | 1.4 | – | –
11 | O=C(NCCO)c1cc(N(CCCl)CCCl)c([N+](=O)[O-])cc1[N+](=O)[O-] | – | – | 100 µM (≈ 39.5 µg/mL) | – | > 100 µM | – | – | –
12 | CCN(CCCl)c1cc(C(N)=O)c([N+](=O)[O-])cc1[N+](=O)[O-] | – | > 300 µM·h | 160 µM (≈ 50.7 µg/mL) | >1 | > 97 µM | – | – | –
13 | O=C(O)CCNC(=O)c1cc(N(CCCl)CCCl)c([N+](=O)[O-])cc1[N+](=O)[O-] | 2.3 | 12000 µM·h | 11000 µM (≈ 4660 µg/mL) | 1.5 | 6100 µM | 1.1 | – | –
14 | O=C(NCCN1CCOCC1)c1cc(N(CCCl)CCCl)c([N+](=O)[O-])cc1[N+](=O)[O-] | 45 | 83 µM·h | 4700 µM (≈ 2180 µg/mL) | 3.7 | 920 µM | 3 | – | –
15 | CS(=O)(=O)OCCN(CCOS(C)(=O)=O)c1cc(C(N)=O)c([N+](=O)[O-])cc1[N+](=O)[O-] | 17 | 70 µM·h | 530 µM (≈ 249 µg/mL) | >3 | – | >4 | – | –
16 | CS(=O)(=O)OCCN(CCCl)c1cc(C(N)=O)c([N+](=O)[O-])cc1[N+](=O)[O-] | – | 48 µM·h | 840 µM (≈ 345 µg/mL) | 6 | 945 µM | 13 | 60 | –
17 | NC(=O)c1cc(N2CC2)c([N+](=O)[O-])cc1[N+](=O)[O-] [TRETAZICAR] | 3.6 | 225 µM·h | 7900 µM (≈ 1990 µg/mL) | 37000 | 563 µM | 50 | – | –
18 | O=C(NCC(O)CO)c1cc(N(CCCl)CCCl)c([N+](=O)[O-])cc1[N+](=O)[O-] (stereo not given) | 8.6 | 465 µM·h | 7400 µM (≈ 3150 µg/mL) | 1.6 | 1930 µM | 4.4 | – | –
19 | N#Cc1cc(N(CCCl)CCCl)c([N+](=O)[O-])cc1[N+](=O)[O-] | 8.5 | 10 µM·h | 120 µM (≈ 40 µg/mL) | 3.2 | 24 µM | 6.8 | – | –
20 | NC(=O)c1cc(N(CCCl)CCCl)c([N+](=O)[O-])cc1[N+](=O)[O-] | 58 | 95 µM·h | 190 µM (≈ 66.7 µg/mL) | 4.1 | – | 6.8 | – | 470 µM
21 | O=C(O)c1cc(N(CCCl)CCCl)c([N+](=O)[O-])cc1[N+](=O)[O-] | – | 19000 µM·h | 18000 µM (≈ 6340 µg/mL) | 4.7 | 10600 µM | 1.4 | >1.2 | –
22 | O=C(c1cc(N(CCCl)CCCl)c([N+](=O)[O-])cc1[N+](=O)[O-])N1CCOCC1 | 1.3 | 125 µM·h | 30 µM (≈ 12.6 µg/mL) | 4.1 | 240 µM | 23 | – | –
23 | NS(=O)(=O)c1cc(N(CCCl)CCCl)c([N+](=O)[O-])cc1[N+](=O)[O-] | 2.1 | 5.7 µM·h | 160 µM (≈ 62 µg/mL) | 1.7 | 2 µM | 1.5 | – | –
24 | CNC(=O)c1cc(N(CCCl)CCCl)c([N+](=O)[O-])cc1[N+](=O)[O-] | – | > 360 µM·h | 200 µM (≈ 73 µg/mL) | – | > 100 µM | – | – | –
